Measured values published in ChEMBL document CHEMBL3608232, “Exploring the Existing Drug Space for Novel pTyr Mimetic and SHP2 Inhibitors” (ACS Med Chem Lett, 2015).
pIC50, pKi: −log10 of the molar value. Blank lines part the entries; values can stand above or below the compound they belong to. The source made the active and inactive calls. No cut-off for these calls is given here.

Assays:
[1] = biological target: T1, Tyrosine-protein phosphatase non-receptor type 11 (Homo sapiens) (UniProt Q06124); test: Inhibition of phosphatase activity of SHP2 (unknown origin) using pNPP as a substrate at 50 uM after 10 mins by spectrophotometer analysis
T1 sequence (whole entry): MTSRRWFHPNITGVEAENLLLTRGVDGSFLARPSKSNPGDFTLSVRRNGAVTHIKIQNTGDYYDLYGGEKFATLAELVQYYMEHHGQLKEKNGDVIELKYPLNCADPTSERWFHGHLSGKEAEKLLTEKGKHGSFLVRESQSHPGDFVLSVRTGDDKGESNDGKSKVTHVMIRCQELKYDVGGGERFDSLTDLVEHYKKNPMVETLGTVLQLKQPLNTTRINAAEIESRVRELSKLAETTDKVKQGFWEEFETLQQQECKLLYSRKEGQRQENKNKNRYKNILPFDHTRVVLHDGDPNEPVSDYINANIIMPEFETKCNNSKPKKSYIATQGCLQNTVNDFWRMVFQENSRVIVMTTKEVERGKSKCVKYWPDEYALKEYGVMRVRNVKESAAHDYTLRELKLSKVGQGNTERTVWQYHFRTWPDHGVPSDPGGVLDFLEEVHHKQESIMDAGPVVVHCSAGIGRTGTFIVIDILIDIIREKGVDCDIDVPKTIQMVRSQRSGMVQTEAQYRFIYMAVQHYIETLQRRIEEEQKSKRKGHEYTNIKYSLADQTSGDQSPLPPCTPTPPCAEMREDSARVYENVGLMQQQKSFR

[2] = biological target: T2, Low molecular weight phosphotyrosine protein phosphatase (Homo sapiens, UniProt P24666); test: Inhibition of phosphatase activity of human LMWPTP using pNPP as a substrate after 10 mins by spectrophotometer analysis
T2 sequence (P24666 whole entry): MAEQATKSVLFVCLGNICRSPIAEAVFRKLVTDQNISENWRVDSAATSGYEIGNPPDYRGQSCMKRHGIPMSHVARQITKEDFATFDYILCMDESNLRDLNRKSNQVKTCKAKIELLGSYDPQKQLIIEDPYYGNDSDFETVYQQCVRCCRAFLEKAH

[3] = biological target: T3, Serine/threonine-protein phosphatase 5 (Homo sapiens, UniProt P53041); test: Inhibition of phosphatase activity of human PP5 using pNPP as a substrate after 10 mins by spectrophotometer analysis
T3 sequence (P53041 whole entry): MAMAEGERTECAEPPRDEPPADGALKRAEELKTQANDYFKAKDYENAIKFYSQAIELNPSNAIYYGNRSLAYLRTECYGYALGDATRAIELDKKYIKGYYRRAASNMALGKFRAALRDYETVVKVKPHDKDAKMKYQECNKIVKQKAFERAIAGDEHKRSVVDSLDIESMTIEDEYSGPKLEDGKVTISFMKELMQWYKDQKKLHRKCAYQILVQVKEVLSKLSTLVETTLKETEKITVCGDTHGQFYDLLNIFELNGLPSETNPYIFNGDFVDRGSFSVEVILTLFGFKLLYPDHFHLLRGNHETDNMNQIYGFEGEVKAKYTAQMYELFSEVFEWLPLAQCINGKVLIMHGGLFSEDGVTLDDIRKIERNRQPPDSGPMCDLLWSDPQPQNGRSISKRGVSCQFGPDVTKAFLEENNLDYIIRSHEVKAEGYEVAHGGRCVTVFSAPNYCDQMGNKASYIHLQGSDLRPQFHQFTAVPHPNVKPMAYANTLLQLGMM

[4] = biological target: Receptor-type tyrosine-protein phosphatase F (Homo sapiens, UniProt P10586); test: Inhibition of phosphatase activity of human LAR using pNPP as a substrate after 10 mins by spectrophotometer analysis
Receptor-type tyrosine-protein phosphatase F, sequence (P10586 whole entry): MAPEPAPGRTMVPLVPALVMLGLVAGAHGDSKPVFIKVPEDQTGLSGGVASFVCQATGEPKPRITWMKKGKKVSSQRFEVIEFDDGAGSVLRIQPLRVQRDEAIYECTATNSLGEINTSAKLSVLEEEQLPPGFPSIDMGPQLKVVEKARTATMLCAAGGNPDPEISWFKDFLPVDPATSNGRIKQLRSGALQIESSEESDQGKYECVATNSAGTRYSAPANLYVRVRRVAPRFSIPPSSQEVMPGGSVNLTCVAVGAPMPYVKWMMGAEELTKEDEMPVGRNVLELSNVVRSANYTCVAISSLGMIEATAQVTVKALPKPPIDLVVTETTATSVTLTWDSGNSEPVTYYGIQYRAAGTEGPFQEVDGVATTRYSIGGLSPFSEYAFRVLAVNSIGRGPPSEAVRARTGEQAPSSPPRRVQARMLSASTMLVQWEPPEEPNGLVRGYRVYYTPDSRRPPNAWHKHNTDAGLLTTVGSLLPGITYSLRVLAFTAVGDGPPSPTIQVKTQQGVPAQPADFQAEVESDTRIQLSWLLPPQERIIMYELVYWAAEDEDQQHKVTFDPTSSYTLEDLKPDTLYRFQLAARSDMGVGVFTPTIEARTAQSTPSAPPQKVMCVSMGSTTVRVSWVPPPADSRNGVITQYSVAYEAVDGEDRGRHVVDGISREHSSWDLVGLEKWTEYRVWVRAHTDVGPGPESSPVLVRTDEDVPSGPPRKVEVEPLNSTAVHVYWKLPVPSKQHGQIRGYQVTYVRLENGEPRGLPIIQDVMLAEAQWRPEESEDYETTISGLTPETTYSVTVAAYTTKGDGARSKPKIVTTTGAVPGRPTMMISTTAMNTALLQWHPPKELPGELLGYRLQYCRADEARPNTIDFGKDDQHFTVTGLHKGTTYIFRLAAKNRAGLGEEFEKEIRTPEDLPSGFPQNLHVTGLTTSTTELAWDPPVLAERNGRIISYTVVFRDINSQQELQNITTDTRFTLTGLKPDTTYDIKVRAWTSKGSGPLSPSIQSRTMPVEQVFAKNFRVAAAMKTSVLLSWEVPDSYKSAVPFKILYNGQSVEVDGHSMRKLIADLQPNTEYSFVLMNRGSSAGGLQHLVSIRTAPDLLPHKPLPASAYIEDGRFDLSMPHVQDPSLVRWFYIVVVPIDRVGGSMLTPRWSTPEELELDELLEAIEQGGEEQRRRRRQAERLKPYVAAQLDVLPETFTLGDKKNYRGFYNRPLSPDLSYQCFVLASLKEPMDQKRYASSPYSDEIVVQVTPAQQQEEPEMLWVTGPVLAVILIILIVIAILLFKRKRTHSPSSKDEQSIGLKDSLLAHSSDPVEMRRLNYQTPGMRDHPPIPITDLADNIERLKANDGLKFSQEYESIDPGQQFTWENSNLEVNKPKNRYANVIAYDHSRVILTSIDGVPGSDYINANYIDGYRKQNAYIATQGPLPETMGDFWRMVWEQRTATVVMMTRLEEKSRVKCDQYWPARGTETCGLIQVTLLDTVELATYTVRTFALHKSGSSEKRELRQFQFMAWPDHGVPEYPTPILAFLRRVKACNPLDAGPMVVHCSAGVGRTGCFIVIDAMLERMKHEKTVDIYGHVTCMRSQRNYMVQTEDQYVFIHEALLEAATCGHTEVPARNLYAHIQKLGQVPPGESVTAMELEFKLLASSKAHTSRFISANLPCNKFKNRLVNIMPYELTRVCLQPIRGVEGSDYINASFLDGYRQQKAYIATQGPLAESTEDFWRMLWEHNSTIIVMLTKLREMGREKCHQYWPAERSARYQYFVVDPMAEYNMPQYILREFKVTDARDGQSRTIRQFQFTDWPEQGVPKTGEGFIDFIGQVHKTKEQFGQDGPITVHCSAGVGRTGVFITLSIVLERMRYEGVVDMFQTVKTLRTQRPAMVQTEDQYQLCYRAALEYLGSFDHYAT

[5] = biological target: T4, Tyrosine-protein phosphatase non-receptor type 11 (Homo sapiens, UniProt Q06124); test: Competitive inhibition of phosphatase activity of SHP2 (unknown origin) using pNPP as a substrate Lineweaver-Burk plot analysis
T4 sequence (Q06124 whole entry): T1 sequence (whole entry)
Summary of the method: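 SHP2-catalysed hydrolysis of para-nitrophenyl phosphate measured with inhibitor at 0, 0.25, 0.5 and 0.75 μM. Inhibition mode assigned from a Lineweaver–Burk (double-reciprocal) plot.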

[6] = biological target: T5, Tyrosine-protein phosphatase non-receptor type 9 (Homo sapiens, UniProt P43378); test: Inhibition of phosphatase activity of human Meg2 using pNPP as a substrate after 10 mins by spectrophotometer analysis
T5 sequence (P43378 whole entry): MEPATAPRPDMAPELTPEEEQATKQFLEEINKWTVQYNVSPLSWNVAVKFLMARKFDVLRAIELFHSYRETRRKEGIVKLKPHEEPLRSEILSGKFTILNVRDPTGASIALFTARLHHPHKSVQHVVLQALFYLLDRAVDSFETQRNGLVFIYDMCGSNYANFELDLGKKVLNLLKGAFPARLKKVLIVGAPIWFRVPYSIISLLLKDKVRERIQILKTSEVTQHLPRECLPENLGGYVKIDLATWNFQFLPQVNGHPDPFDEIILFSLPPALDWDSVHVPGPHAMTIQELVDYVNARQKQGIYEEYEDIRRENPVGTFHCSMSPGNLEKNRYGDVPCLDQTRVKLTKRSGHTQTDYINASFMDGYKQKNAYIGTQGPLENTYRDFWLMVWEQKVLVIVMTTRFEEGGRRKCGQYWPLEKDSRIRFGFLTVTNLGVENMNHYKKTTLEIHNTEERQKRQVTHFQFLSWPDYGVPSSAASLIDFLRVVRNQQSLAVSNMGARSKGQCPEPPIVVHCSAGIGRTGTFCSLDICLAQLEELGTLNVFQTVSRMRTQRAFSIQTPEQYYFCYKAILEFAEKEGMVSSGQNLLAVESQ

[7] = biological target: Dual specificity protein phosphatase 3 (Homo sapiens, UniProt P51452); test: Inhibition of phosphatase activity of human VHR using pNPP as a substrate after 10 mins by spectrophotometer analysis
Dual specificity protein phosphatase 3, sequence (P51452 whole entry): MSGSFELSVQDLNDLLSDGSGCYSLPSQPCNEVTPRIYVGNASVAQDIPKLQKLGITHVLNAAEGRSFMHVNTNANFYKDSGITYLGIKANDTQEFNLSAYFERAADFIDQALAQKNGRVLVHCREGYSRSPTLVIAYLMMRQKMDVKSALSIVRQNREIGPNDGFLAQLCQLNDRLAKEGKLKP

[8] = biological target: T1, Tyrosine-protein phosphatase non-receptor type 11 (Homo sapiens); test: Inhibition of SHP2 in human NCI-H1975 cells assessed as reduction of EGF-induced ERK1/2 activation at 40 uM after 60 mins relative to control; format: cell-based
Summary of the method: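 H1975 cells were stimulated with EGF and ERK1/2 and paxillin phosphorylation was assessed by immunoblot. Band intensities were quantified, and pERK1/2/total ERK1/2 or pPaxillin(Y118)/total paxillin ratios were normalized to the reference. Blots are representative of at least two independent experiments, with quantified values given as mean ± SD.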

MDA-MB-231 = test: Cytotoxicity against human MDA-MB-231 cells by MTT assay; format: functional, cell-based
SK-BR-3 = test: Growth inhibition of human SKBR3 cells expressing ErbB2 in 3D matrigel after 5 days; format: functional, cell-based
[9] = biological target: T1, Tyrosine-protein phosphatase non-receptor type 11 (Homo sapiens); test: Inhibition of SHP2 in human NCI-H1975 cells assessed as increase in EGF-induced paxillin phosphorylation at Y118 at 40 uM after 60 mins relative to control
[10] = biological target: T6, Dual specificity protein phosphatase CDC14A (Homo sapiens, UniProt Q9UNH5); test: Inhibition of phosphatase activity of human CDC14A using pNPP as a substrate after 10 mins by spectrophotometer analysis
T6 sequence (Q9UNH5 whole entry): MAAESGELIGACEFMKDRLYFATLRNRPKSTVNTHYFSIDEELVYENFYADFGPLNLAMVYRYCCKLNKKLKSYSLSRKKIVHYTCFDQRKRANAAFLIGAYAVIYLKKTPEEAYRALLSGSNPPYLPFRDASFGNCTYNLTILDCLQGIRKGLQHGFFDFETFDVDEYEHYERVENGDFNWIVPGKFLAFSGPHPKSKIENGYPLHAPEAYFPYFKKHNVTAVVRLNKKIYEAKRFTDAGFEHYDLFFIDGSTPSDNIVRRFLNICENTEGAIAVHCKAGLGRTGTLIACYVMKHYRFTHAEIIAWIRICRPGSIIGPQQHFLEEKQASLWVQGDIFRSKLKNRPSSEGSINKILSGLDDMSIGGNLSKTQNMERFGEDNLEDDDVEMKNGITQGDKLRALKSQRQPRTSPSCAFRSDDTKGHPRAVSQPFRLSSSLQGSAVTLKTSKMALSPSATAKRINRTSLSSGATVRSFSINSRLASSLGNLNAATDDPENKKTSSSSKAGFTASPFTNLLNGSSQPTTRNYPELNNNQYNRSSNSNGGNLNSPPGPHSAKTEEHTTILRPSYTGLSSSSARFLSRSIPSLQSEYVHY

[11] = biological target: Receptor-type tyrosine-protein phosphatase epsilon (Homo sapiens, UniProt P23469); test: Inhibition of phosphatase activity of human PTPepsilon using pNPP as a substrate after 10 mins by spectrophotometer analysis
Receptor-type tyrosine-protein phosphatase epsilon, sequence (P23469 whole entry): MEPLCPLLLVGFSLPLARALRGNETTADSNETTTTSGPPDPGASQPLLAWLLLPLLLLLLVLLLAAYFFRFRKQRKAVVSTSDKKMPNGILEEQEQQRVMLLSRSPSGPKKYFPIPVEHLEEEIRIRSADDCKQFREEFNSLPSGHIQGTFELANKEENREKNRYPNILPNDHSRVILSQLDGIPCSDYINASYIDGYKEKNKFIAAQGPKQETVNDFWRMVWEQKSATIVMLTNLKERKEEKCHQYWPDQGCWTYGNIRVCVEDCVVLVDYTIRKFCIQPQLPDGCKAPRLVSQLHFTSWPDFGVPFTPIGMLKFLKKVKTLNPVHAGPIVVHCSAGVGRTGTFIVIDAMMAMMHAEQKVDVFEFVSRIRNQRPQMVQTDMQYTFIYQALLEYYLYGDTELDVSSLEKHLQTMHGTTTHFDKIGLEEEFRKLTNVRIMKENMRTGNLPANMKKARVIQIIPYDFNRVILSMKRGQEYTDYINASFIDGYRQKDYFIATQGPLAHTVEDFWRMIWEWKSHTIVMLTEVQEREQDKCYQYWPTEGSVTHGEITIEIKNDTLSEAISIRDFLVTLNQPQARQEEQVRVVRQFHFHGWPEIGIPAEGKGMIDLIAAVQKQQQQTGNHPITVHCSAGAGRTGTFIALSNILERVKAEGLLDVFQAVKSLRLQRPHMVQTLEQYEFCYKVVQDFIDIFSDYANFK

[12] = biological target: Receptor-type tyrosine-protein phosphatase alpha (Homo sapiens, UniProt P18433); test: Inhibition of phosphatase activity of human PTPalpha using pNPP as a substrate after 10 mins by spectrophotometer analysis
Receptor-type tyrosine-protein phosphatase alpha, sequence (P18433 whole entry): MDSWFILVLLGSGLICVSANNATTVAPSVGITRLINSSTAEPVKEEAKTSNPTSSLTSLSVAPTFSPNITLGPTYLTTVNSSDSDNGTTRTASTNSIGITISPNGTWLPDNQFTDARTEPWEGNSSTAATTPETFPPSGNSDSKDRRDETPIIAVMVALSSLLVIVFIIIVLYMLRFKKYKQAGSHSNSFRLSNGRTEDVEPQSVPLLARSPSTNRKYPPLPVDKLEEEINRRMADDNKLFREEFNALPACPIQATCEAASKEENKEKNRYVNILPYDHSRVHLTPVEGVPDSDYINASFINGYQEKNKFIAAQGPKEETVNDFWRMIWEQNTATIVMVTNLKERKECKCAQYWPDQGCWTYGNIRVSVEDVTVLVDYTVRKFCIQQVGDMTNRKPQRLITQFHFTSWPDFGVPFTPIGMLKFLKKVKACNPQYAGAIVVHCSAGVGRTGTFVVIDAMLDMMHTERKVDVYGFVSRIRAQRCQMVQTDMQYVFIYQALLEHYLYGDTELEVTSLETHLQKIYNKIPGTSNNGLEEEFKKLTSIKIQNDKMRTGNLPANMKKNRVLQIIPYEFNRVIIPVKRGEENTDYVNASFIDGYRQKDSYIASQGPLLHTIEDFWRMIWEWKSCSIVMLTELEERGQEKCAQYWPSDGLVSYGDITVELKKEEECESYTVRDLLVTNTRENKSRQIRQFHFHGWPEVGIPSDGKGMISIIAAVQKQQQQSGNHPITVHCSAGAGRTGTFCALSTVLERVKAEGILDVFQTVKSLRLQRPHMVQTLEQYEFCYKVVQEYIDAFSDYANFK

[13] = biological target: Receptor-type tyrosine-protein phosphatase gamma (Homo sapiens, UniProt P23470); test: Inhibition of phosphatase activity of human PTPgamma using pNPP as a substrate after 10 mins by spectrophotometer analysis
[14] = biological target: Receptor-type tyrosine-protein phosphatase mu (Homo sapiens, UniProt P28827); test: Inhibition of phosphatase activity of human PTPmu using pNPP as a substrate after 10 mins by spectrophotometer analysis
Receptor-type tyrosine-protein phosphatase mu, sequence (P28827 whole entry): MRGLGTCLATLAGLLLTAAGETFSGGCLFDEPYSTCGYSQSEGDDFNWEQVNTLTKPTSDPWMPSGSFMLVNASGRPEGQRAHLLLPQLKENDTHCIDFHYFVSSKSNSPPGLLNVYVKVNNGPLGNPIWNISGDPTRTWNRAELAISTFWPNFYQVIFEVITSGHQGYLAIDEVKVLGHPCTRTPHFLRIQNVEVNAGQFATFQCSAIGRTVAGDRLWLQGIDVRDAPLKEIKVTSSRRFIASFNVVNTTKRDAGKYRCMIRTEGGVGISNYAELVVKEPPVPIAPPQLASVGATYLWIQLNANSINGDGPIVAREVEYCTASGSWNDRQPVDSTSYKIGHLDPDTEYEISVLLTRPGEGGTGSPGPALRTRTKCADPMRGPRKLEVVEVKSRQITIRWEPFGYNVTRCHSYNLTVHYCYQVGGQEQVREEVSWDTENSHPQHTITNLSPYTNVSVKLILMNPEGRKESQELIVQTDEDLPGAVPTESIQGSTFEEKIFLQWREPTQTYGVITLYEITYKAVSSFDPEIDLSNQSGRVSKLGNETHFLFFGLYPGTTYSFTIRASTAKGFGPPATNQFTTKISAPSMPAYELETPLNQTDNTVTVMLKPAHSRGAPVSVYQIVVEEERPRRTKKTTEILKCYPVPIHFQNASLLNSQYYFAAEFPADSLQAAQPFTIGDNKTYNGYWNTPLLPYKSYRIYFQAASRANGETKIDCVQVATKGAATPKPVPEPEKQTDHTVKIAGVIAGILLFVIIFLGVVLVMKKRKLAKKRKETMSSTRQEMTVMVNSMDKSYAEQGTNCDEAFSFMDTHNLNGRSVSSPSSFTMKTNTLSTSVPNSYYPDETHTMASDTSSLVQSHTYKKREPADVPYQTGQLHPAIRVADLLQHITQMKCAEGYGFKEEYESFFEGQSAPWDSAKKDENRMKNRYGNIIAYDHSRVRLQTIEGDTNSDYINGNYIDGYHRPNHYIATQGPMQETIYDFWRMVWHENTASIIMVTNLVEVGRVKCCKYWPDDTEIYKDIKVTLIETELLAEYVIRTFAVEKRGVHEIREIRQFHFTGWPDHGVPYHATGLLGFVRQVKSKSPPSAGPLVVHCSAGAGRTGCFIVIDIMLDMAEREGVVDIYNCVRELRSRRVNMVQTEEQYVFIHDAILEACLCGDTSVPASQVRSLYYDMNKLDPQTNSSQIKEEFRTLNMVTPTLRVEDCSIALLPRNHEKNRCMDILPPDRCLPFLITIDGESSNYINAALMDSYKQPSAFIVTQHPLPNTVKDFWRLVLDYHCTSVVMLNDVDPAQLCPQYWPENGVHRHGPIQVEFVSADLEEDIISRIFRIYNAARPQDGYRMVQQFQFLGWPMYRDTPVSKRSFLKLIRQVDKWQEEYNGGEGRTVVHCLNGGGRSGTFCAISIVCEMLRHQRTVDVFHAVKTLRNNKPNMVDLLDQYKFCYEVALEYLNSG

[15] = biological target: T7, Tyrosine-protein phosphatase non-receptor type 7 (Homo sapiens, UniProt P35236); test: Inhibition of phosphatase activity of human HePTP using pNPP as a substrate after 10 mins by spectrophotometer analysis
T7 sequence (P35236 whole entry): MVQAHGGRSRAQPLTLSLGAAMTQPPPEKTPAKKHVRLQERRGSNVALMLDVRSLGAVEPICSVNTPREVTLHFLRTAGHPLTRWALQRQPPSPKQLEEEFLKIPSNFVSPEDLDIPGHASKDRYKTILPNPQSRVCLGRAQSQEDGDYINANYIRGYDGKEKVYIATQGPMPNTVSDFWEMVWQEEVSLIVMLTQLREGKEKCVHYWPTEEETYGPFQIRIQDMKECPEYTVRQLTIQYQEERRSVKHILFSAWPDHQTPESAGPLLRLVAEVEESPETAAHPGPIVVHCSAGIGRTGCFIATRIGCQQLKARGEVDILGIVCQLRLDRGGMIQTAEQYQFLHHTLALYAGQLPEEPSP

[16] = biological target: T8, Tyrosine-protein phosphatase non-receptor type 22 (Homo sapiens, UniProt Q9Y2R2); test: Inhibition of phosphatase activity of human LYP using pNPP as a substrate after 10 mins by spectrophotometer analysis
T8 sequence (Q9Y2R2 whole entry): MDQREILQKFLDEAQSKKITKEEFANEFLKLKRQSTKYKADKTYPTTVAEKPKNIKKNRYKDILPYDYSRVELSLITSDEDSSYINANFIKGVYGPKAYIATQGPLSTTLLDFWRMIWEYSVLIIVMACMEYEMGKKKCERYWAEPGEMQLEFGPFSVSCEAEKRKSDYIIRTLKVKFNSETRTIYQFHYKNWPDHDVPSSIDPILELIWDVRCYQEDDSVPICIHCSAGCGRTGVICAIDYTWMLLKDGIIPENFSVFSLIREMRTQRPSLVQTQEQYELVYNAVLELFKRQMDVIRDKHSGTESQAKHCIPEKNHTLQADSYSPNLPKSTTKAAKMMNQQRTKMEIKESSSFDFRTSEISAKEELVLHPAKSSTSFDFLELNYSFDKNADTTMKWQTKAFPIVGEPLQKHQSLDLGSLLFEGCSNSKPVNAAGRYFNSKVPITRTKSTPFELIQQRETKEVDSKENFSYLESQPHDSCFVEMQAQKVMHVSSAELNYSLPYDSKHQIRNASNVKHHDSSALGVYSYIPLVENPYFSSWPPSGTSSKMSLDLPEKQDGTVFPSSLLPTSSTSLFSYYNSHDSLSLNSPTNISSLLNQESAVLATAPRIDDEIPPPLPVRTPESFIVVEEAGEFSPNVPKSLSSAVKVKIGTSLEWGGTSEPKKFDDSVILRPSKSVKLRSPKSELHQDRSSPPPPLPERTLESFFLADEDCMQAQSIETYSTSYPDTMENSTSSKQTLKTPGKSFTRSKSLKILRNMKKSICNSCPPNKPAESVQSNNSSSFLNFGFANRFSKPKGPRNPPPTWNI

[17] = biological target: Receptor-type tyrosine-protein phosphatase beta (Homo sapiens, UniProt P23467); test: Inhibition of phosphatase activity of human PTPbeta using pNPP as a substrate after 10 mins by spectrophotometer analysis
NCI-H1975 = test: Cytotoxicity against human NCI-H1975 cells by MTT assay; format: functional, cell-based

inhibition [1]: inactive
Compound: O=C(O)C(=O)Nc1ccc(NC(=O)C(c2ccccc2)S(=O)(=O)O)cc1 (configuration not stated)

inhibition [1]: inactive
Compound: O=C(O)C(=O)NCc1ccc(NC(=O)C(c2ccccc2)S(=O)(=O)O)cc1 (configuration not stated)

pIC50 [2]: < 4.30
pIC50 [3]: < 4.30
pIC50 [4]: < 4.30
pKi [5]: 6.29
pIC50 [6]: < 4.30
pIC50 [7]: < 4.30
fold change (FC) [8]: 0.6
fold change (FC) [9]: 1.3
pIC50 [10]: < 4.30
pIC50 [11]: < 4.30
pIC50 [12]: < 4.30
pIC50 [13]: < 4.30
pIC50 [14]: < 4.30
pIC50 [15]: < 4.30
pIC50 [16]: < 4.30
pIC50 [17]: < 4.30
Compound: O=C(Nc1ccc(I)cc1)C(=O)Nc1ccc(NC(=O)C(c2ccccc2)S(=O)(=O)O)cc1 (configuration not stated)
Activity (MDA-MB-231): Dose-dependent effect
growth inhibition (GI) (SK-BR-3): Dose-dependent effect
Activity (NCI-H1975): Dose-dependent effect

inhibition [1]: inactive
Compound: O=C(O)C(=O)Nc1ccc(CNC(=O)C(c2ccccc2)S(=O)(=O)O)cc1 (configuration not stated)
